From PubChem
TMEM16A inh = TMEM16A chloride channel inhibitors, primary screen, cell-based, HTS | Anoctamin-1 (Mus musculus), Q8BHY3 | AID 588511, 2011 | 310,000 tested, 1.2% active | HEK293 TMEM16A/YFP iodide influx fluorescence, ionomycin | normalized B-score (activity score, 25-100; higher = stronger inhibition) at 10 µM;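 active = ratio plate-corrected score three or more library SD toward inhibition, starting fluorescence score within five deviations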;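 also: score derived from kinetic fluorescence span divided by baseline fluorescence per well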
MC4R ag barr = MC4R agonists recruiting beta-arrestin, primary screen, cell-based, luminescence, agonist arm of biased-ligand search; Melanocortin receptor 4 (Homo sapiens), P32245; U2OS MC4R beta-arrestin complementation; percent of melanotan II response, DMSO zero; activation, % at 8.9 µM; 360,000 tested, 0.98% active; AID 540308, 2011;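 active = activation above a per-plate cutoff, the mean activation of sample wells on that plate plus 3 SD, cut at about 8% in these data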
MIN6 prolif = inducers of MIN6 beta-cell proliferation, primary screen, ATP luminescence, uHTS; 330,000 tested, 0.29% active; proliferation, % at 10 µM; MIN6 cells proliferation, ATPlite luminescence, 48 h; cells starved in 0.2% serum; 100% = growth in 10% serum;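 active = compounds whose signal lies at least 3.5 SD above the mean of all wells on their plate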;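 also: 0% = DMSO-treated cells in low-serum medium and 100% = 10% serum control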
TMEM16A act = TMEM16A chloride channel activators or potentiators, primary screen, cell-based, HTS; Anoctamin-1 (Mus musculus), Q8BHY3; AID 623877, 2012; 340,000 tested, 0.3% active; B-score at 10 µM; HEK293 TMEM16A/YFP-H148Q/I152L, iodide quench fluorescence; active compounds read low;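 active = fluorescence-ratio B-score plate-corrected deviation score at least 3 library SD below zero, with starting fluorescence score within 5 deviations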;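 also: channel opened by trigger with iodide after compound preincubation; score built on the fluorescence ratio of max minus min over baseline; more negative score means more quench and so TMEM16A activation or potentiation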
HTR2A ag = mouse Htr2a agonists via beta-arrestin recruitment, primary screen, cell-based, luminescence; CHO-K1 mHTR2A beta-arrestin complementation; percent of 30 µM serotonin response; 5-hydroxytryptamine receptor 2A (Mus musculus), P35363; 360,000 tested, 0.66% active; activation, % at 7.6 µM; AID 624169, 2012;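 active = activation above a run cutoff, the mean activation of all tested compounds plus 3 SD, cut at about 14% in these data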;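 also: 0% = plate median of compound wells and 100% = 30 µM serotonin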
MC4R antagonist = MC4R antagonists of cAMP signaling, primary screen, cell-based, TR-FRET, antagonist arm of biased-ligand search; AID 540295, 2011; Melanocortin receptor 4 (Homo sapiens), P32245; 360,000 tested, 0.48% active; MC4R-expressing cells, MTII-stimulated cAMP, LANCE TR-FRET; inhibition, % at 6.5 µM;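 active = inhibition above its plate's cutoff, the mean of tested wells on that plate plus 3 SD, cut at about 29% in these data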;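 also: 0% = Melanotan II alone and 100% = Melanotan II plus saturating MCL0020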
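Material: U2OS-MC4R stable cell line | Reagent: Melanotan II challenge after compound preincubation | Doses: One concentration, 6.5 µM nominal | Incubation: 30-min compound preincubation, 1-h Melanotan II challenge, 1-h detection, room temperature | Signal: TR-FRET cAMP assay | Replicates: One well per compound, no replicates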
TMEM16A reconf = TMEM16A chloride channel inhibitors, confirmation, cell-based, re-confirmation; shares compounds with TMEM16A inh; HEK293 TMEM16A/YFP-H148Q, iodide quench fluorescence; ionomycin added to raise cell calcium; inhibition, % at 10 µM; 2,300 tested, 39% active; AID 652189, 2013;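 active = mean duplicate percent inhibition, scaled so buffer wells are 0 and the reference blocker 100, over three buffer SD above buffer mean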
HEK293 Ca mobil = calcium mobilization in TMEM16A/YFP HEK293 cells, confirmation, counter-screen for TMEM16A inhibitor project | shares compounds with TMEM16A inh | Fluo4 calcium mobilization | calcium response (% of ionomycin), % at 10 µM | 2,300 tested, 2% active | AID 652231, 2013;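 active = duplicate-averaged calcium signal over 20% of the ionomycin maximum, relative to buffer baseline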;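 also: each well's signal is peak minus trough fluorescence divided by its pre-addition baseline; 0% = buffer wells and 100% = ionomycin wells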
Parental YFP cnt = iodide YFP quench changes in parental YFP-HEK293, counter-screen for TMEM16A inhibitor project, cell-based. shares compounds with TMEM16A inh. ionomycin. YFP ratio F(max-min)/F0 at 10 µM. 2,300 tested, under 10 active;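 active = yellow fluorescent protein signal ratio exceeding the buffer control mean by over 5 SD of those controls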;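 also: ratio is mean of duplicate wells from kinetic YFP trace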
ClC-1 rat inh = ClC-1 chloride channel inhibition, selectivity assay for TMEM16A inhibitor project, cell-based, voltage-dependent ClC-1. shares compounds with TMEM16A inh. CHO ClC-1-YFP, iodide influx fluorescence quench; iodide control reads 0, buffer control 100. ratio percent, % at 10 µM. 2,300 tested, under 10 active. AID 652236, 2013;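 active = duplicate-mean ratio percent above the mean of iodide-only control wells, which defines zero, plus 5 of their SD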;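 also: higher percent means stronger block of ClC-1 iodide influx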
Target sequence (P35524 whole entry, looked up): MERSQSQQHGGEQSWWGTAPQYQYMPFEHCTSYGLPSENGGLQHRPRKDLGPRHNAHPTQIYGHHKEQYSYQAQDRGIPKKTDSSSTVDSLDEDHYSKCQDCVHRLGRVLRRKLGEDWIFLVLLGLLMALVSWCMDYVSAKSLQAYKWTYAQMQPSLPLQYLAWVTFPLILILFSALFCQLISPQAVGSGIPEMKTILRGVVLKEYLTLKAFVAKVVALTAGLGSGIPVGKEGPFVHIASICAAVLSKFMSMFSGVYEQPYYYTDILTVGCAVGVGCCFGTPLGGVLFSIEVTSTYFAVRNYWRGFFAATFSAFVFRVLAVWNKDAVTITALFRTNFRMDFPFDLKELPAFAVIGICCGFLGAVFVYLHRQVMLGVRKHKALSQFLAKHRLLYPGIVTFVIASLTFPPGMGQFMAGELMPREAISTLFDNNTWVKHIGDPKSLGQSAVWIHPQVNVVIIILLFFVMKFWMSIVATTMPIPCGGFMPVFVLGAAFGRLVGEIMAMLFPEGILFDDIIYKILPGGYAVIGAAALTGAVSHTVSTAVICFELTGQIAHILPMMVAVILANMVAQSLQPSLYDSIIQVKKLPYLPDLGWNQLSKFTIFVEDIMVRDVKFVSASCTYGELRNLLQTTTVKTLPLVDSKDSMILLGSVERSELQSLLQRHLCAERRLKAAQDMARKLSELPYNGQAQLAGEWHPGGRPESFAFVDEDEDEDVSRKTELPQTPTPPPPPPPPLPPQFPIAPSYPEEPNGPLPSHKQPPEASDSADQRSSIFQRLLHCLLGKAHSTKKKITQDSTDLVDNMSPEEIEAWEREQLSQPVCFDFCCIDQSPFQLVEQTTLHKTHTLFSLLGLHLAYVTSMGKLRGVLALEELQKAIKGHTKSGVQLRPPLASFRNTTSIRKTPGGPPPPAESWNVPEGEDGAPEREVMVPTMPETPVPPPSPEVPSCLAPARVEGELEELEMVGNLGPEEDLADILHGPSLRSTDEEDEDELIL
Starred values were filed as active, the others as inactive; i = inactive; . = not tested or not shown. In the library only some 3.4% were active in any assay of this set; here they are far more common.

SMILES	TMEM16A inh	MC4R ag barr	MIN6 prolif	TMEM16A act	HTR2A ag	MC4R antagonist	TMEM16A reconf	HEK293 Ca mobil	Parental YFP cnt	ClC-1 rat inh
COc1ccc(C(=O)N2CCCC(CCC(=O)NCc3ccccc3F)C2)c(OC)n1 (centres undefined)	i	-2	1	i	-4	15	.	.	.	.
Cc1cc(C(=O)OCC(=O)NC2(C#N)CCCCC2)c(C)o1	.	-1	-1	i	4	9	.	.	.	.
COc1ccc(-c2nn(-c3ccccc3)cc2/C=C/C(=O)OCC(=O)Nc2cccc(C#N)c2)cc1	i	0	-4	i	6	4	.	.	.	.
CC(=O)Nc1cccc(-c2cc(N3CCN(CCO)CC3)n3nccc3n2)c1	.	-1	.	.	3	8	.	.	.	.
CCOC(=O)[C@]12CCC=C1N(Cc1ccc(Cl)cc1Cl)C(=O)[C@H](CC(=O)NCC13CC4CC(CC(C4)C1)C3)C2	.	.	.	.	3	.	.	.	.	.
Cc1cc(S(=O)(=O)Nc2ccc3cn[nH]c3c2)c(C)cc1Cl	25*	1	-3	i	4	4	16%*	i	-0.96	-12
CC(Oc1ccc(Br)cc1)c1nc2c3ccccc3nc(=S)n2[nH]1 (centres undefined)	25*	-6	-6	i	0	-11	33%*	i	-0.71	-9
COC(=O)c1cc(-c2ccc(S(=O)(=O)N3CCCCC3)cc2)c(C(F)(F)F)s1	i	-1	-4	i	1	15	.	.	.	.
COc1ccc(Cl)cc1C(=O)CSc1nnnn1C1CCCC1	i	-3	-4	i	4	1	.	.	.	.
COc1cc(NC(=O)c2cnc(N)o2)cc(C(=O)Nc2cccc(C(F)(F)F)c2)c1	100*	0	-3	i	-4	10	46%*	i	-0.87	-14
CCCC/C(C)=N\NC(=O)CNS(=O)(=O)c1ccc([N+](=O)[O-])cc1	25*	-1	-1	i	-1	2	i	i	-0.93	2
COc1ccc(NC(=O)CSc2ccc(-c3cccnc3)nn2)cc1	i	-1	0	i	1	8	.	.	.	.
O=c1[nH]c2ccccc2n1CCCSCCCn1c(=O)[nH]c2ccccc21	100*	0	-1	i	-6	2	38%*	i	-0.93	-8
COc1ccc(CC(=O)Nc2nc(-c3ccc(OC)c(OC)c3)cs2)cc1OC	25*	1	3	i	-7	19	35%*	i	-0.91	-2
CC(=O)Nc1ccc(C(=O)N2CCCCC2c2cc(C(=O)NC(C)C)no2)cc1 (centres undefined)	.	1	.	.	10	13	.	.	.	.
COCCn1c(SCC(=O)Nc2ccc(OC)cc2OC)nc2ccccc2c1=O	i	-1	-2	i	-2	-7	.	.	.	.
CC(NC(=O)Cn1cnnn1)C12CC3CC(CC(C3)C1)C2 (centres undefined)	100*	0	-1	i	1	10	i	i	-1.2	-10
O=S(=O)(Nc1nc2ccccc2nc1N1CCc2ccccc2C1)c1ccc(Cl)cc1	25*	4	-3	i	0	-3	50%*	i	-0.79	-16
O=C(NCc1ccco1)c1ccc(Cl)c(S(=O)(=O)N2CCOCC2)c1	i	-2	0	i	-4	1	.	.	.	.
COc1c(C(=O)Nc2ccc(Cc3ccncc3)cc2)ccc2ccccc12	100*	1	-2	i	-1	-9	i	i	-1.1	-8
CCOc1ccc(NC(=O)C2CC(=O)N3CCCN=C3S2)cc1 (centres undefined)	i	0	-2	i	-2	5	.	.	.	.
NC(=O)Cn1nc(-c2ccccc2)nc1-c1ccccc1	i	0	-3	i	8	5	.	.	.	.
COc1ccc(CC(=O)NNC(=O)c2cc(Cl)ccc2OC)cc1	.	0	1	i	-3	1	.	.	.	.
O=C(O/C(=C/c1ccccc1)C(F)(F)F)c1ccccc1	.	1	.	i	-4	4	.	.	.	.
O=C(COC(=O)COc1ccc2c(c1)CCC2)Nc1ccccc1C(F)(F)F	.	1	1	i	-5	12	.	.	.	.
SMILES	TMEM16A inh	MC4R ag barr	MIN6 prolif	TMEM16A act	HTR2A ag	MC4R antagonist	TMEM16A reconf	HEK293 Ca mobil	Parental YFP cnt	ClC-1 rat inh
COC(=O)[C@@H](Cc1ccccc1)NC(=O)Cn1cc(C)c(=O)[nH]c1=O	.	-1	.	.	0	-6	.	.	.	.
COc1ccc(NC(=O)COc2coc(CN3CCN(c4ccccc4)CC3)cc2=O)cc1	i	2	0	i	3	-5	.	.	.	.
Cc1ccccc1N=C(c1ccccc1)C1C(=O)c2ccccc2C1=O	.	.	.	.	-1	.	.	.	.	.
COc1ccc2cc(CN(Cc3cccnc3)S(=O)(=O)c3ccccc3)c(=O)[nH]c2c1	100*	-2	-2	i	-5	5	i	i	-0.86	-6
CC(C)C(=O)Nc1ccc(-c2nc3ncccc3o2)cc1	i	-3	-3	i	2	-1	.	.	.	.
Cc1cccc(N(C)S(=O)(=O)c2ccc(-c3cc(C)no3)s2)c1	25*	-5	-6	i	2	-25	i	i	-0.88	-8
CC1=C(C(=O)N(C(C)C)C(C)C)CC(CC(=O)NCc2ccco2)C(=O)N1Cc1ccc(C(C)(C)C)cc1 (centres undefined)	.	.	.	.	8	.	.	.	.	.
O=C(CSCc1nc2ccccc2[nH]1)N1CCN(c2ccc(F)cc2)CC1	25*	1	-2	i	-5	17	20%*	i	-0.98	-16
